The source of these data is ChEMBL document CHEMBL3351370, “Straightforward entry to pyrido[2,3-d]pyrimidine-2,4(1H,3H)-diones and their ADME properties” (Bioorg Med Chem, 2014).

As a reminder, the Papp is a coefficient for how fast a substance crosses the barrier.

In series [1] the test system is Liver microsome. The experiment in a line: Stability in human liver microsomes assessed as metabolite formation at 8 uM at 37 degC in absence of NADPH and glucose-6-phosphate. In kind it is ADME. The procedure, abridged: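 Negative control. Compound 8 µM with pooled human liver microsomes (45 donors, 0.5 mg protein/ml) in 0.1 M phosphate buffer pH 7.4 with 3 mM MgCl₂, without NADPH and glucose-6-phosphate. 37 °C, 350 rpm. Aliquots taken at 0, 10, 20 and 30 min and quenched in acetonitrile. Parent compound measured by HPLC (UV or fluorescence).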
A general note: Liver microsomes are vesicles of endoplasmic reticulum, rich in cytochrome P450 enzymes.

In series [2] the test system is Liver microsome. The experiment in a line: Stability in human liver microsomes assessed as metabolite formation at 8 uM at 37 degC in presence of NADPH and glucose-6-phosphate. In kind it is ADME. The procedure, abridged: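 Compound 8 µM with pooled human liver microsomes (45 donors, 0.5 mg protein/ml) in 0.1 M phosphate buffer pH 7.4 with 3 mM MgCl₂. Started by adding NADPH (1 mM) and glucose-6-phosphate (3 mM). 37 °C, 350 rpm. Aliquots at 0, 10, 20 and 30 min quenched in acetonitrile. Parent compound measured by HPLC-UV/fluorescence as % remaining; Clint from in vitro t1/2 method, scaled to human hepatic Clint.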

The nature of series [3]: Thermodynamic solubility in FaSSIF medium after 24 hrs by UV detection and HPLC method. The conditions noted are these: read-out: Therm_solubility. The series is classed as physicochemical. The procedure, abridged:
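Excess solid added to FaSSIF (SIF powder in phosphate buffer), shaken 24 h at 175 rpm and 37 °C, then centrifuged at 20,817g for 15 min. Supernatant quantified by HPLC with UV detection. n = 3.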

The nature of series [4]: Apparent permeability in human Caco2 cells. In kind it is ADME, cell-based. The note with it: Caco-2. On the technique in general: Caco-2 cells form a polarised layer with tight junctions and transporters.

Each structure is given as a SMILES string. Values after ≈ are worked out from the molar mass of the structure shown.

In the case of `C=CCOC(=O)c1cccnc1NC12CC3CC(CC(C3)C1)C2`, the Stability result in series [1] is “Stable”. Also, the Drug metabolism result in series [2] is “metabolite_detected”. In addition, in series [3], the solubility thermodynamic at 24 h is 20.7 µM (≈ 6.47 µg/mL). Moreover, the apparent permeability coefficient (Papp) in series [4] was found to be 1.2 ×10⁻⁶ cm/s.
For `C=CCNC(=O)c1cccnc1NCC=C`, the Stability result in series [1] and in series [2] was “Stable” throughout.
In the case of `CC(C)CCNC(=O)c1cccnc1NCCC(C)C`, the Stability result in series [1] and in series [2] was “Stable” throughout.
Take `O=C(NC1CCCCC1)c1cccnc1NC1CCCCC1`: the Stability result in series [1] was “Stable”. Moreover, the Drug metabolism result in series [2] was “metabolite_detected”.
For `C=CCn1c(=O)c2cccnc2n(CC=C)c1=O`, the Stability result in series [1] and in series [2] was “Stable” each time.
On to `CCCn1c(=O)c2cccnc2n(CCC)c1=O`, for which the Stability result in series [1] and in series [2] was “Stable” in each case.
With `CC(C)CCn1c(=O)c2cccnc2n(CCC(C)C)c1=O`, the Stability entry in series [1] was “Stable”. Also, in series [2], the Drug metabolism entry was “metabolite_detected”.
For the compound `O=c1c2cccnc2n(Cc2ccccc2)c(=O)n1Cc1ccccc1`, the Stability entry in series [1] and in series [2] was “Stable” throughout.
In the case of `C=CCNC(=O)c1cccnc1NC(C)(C)CC(C)(C)C`, the Stability result in series [1] is “Stable”. Moreover, the Drug metabolism entry in series [2] is on record as “metabolite_detected”.
For the compound `C=CCn1c(=O)c2cccnc2n(C2CCCCC2)c1=O`, the Stability result in series [1] and in series [2] was “Stable” throughout.
As to `COc1ccc2c(c1)c(CC(=O)O)c(C)n2C(=O)c1ccc(Cl)cc1` [INDOMETHACIN], in series [4], the Papp was 93.3 ×10⁻⁶ cm/s.
